Laboratory results from ChEMBL document CHEMBL4382271, “Eucalypglobulusals A-J, Formyl-Phloroglucinol-Terpene Meroterpenoids from Eucalyptus globulus Fruits” (J Nat Prod, 2018).
Calls of active or inactive are those of the source. The calls are words filed in the database; no cut-off is given here.

tested on: HCT-116; experiment: Cytotoxicity against human HCT116 cells by MTT assay; type: functional, cell-based

Row | SMILES | IC50 [µM]
1 | CC[C@@]1(O)C(=O)OCc2c1cc1n(c2=O)Cc2cc3ccccc3nc2-1 [CAMPTOTHECIN] | 0.013
2 | C=C1/C=C/[C@H](C(C)(C)O)C[C@H]2[C@@H](CC(C)C)c3c(O)c(C=O)c(O)c(C=O)c3O[C@]2(C)CCC1 | > 10
3 | C=C(C)[C@@H]1C=C2[C@@H](C)CC[C@@H](Cc3c(O)c(C=O)c(O)c(C(=O)CC(C)C)c3O)[C@]2(C)CC1 | 9.6
4 | CC(C)CC(=O)c1c(O)c(C=O)c(O)c(C[C@@]2(C)CC[C@H]3C2=C[C@H](C(C)(C)O)CC[C@H]3C)c1O | > 10
5 | COc1cc([C@@H]2c3cc4c(cc3[C@@H](O[C@@H]3O[C@@H]5CO[C@@H](C)O[C@H]5[C@H](O)[C@H]3O)[C@H]3COC(=O)[C@H]23)OCO4)cc(OC)c1O [ETOPOSIDE] | > 10
6 | CC(C)CC(=O)c1c(O)c(C=O)c(O)c(C[C@@]2(C)CC[C@@H]3[C@@H]2[C@H]2[C@@H](CC[C@@]3(C)O)C2(C)C)c1O [EUCALYPTIN A] | 9.6

tested on: CCRF-CEM; experiment: Cytotoxicity against human CCRF-CEM cells by MTT assay; type: functional, cell-based

Row | SMILES | IC50 [µM]
7 | CC[C@@]1(O)C(=O)OCc2c1cc1n(c2=O)Cc2cc3ccccc3nc2-1 [CAMPTOTHECIN] | 0.002
8 | C=C1/C=C/[C@H](C(C)(C)O)C[C@H]2[C@@H](CC(C)C)c3c(O)c(C=O)c(O)c(C=O)c3O[C@]2(C)CCC1 | 3.3
9 | C=C(C)[C@@H]1C=C2[C@@H](C)CC[C@@H](Cc3c(O)c(C=O)c(O)c(C(=O)CC(C)C)c3O)[C@]2(C)CC1 | > 10
10 | CC(C)CC(=O)c1c(O)c(C=O)c(O)c(C[C@@]2(C)CC[C@H]3C2=C[C@H](C(C)(C)O)CC[C@H]3C)c1O | 6.9
11 | COc1cc([C@@H]2c3cc4c(cc3[C@@H](O[C@@H]3O[C@@H]5CO[C@@H](C)O[C@H]5[C@H](O)[C@H]3O)[C@H]3COC(=O)[C@H]23)OCO4)cc(OC)c1O [ETOPOSIDE] | 1.1
12 | CC(C)CC(=O)c1c(O)c(C=O)c(O)c(C[C@@]2(C)CC[C@@H]3[C@@H]2[C@H]2[C@@H](CC[C@@]3(C)O)C2(C)C)c1O [EUCALYPTIN A] | > 10

biological target: T1, DNA topoisomerase I (Bos taurus) (UniProt F1MN93); experiment: Inhibition of calf thymus topoisomerase-1 assessed as reduction in cleavage complex formation by measuring decrease in nicked form DNA using supercoiled pBR322 DNA as substrate after 30 mins by agarose gel electrophoresis assay
T1 sequence (whole entry): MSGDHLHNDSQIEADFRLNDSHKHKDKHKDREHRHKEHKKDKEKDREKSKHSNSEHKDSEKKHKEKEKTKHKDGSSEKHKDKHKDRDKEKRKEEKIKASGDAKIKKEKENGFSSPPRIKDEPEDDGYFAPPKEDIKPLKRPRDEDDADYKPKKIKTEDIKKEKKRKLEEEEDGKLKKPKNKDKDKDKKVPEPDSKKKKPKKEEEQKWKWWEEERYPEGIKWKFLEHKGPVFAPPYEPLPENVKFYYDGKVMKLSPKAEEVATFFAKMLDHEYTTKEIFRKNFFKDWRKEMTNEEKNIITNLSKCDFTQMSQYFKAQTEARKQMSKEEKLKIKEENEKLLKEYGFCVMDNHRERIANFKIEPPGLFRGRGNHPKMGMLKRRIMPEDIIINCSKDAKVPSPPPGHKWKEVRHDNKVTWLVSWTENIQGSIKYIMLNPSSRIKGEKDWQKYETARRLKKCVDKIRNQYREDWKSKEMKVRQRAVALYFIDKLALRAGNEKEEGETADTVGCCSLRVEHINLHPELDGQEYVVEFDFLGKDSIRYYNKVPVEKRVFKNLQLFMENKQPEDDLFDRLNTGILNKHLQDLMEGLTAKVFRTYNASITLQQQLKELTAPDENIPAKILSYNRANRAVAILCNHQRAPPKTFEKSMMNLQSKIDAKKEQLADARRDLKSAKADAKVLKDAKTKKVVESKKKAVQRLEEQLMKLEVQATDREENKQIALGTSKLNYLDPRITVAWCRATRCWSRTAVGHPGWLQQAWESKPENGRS

Row | SMILES | inhibition
13 | CC(=O)[C@@]12C=C(C(C)C)CC[C@@]1(C)[C@H]([C@@H](CC(C)C)c1c(O)c(C=O)c(O)c(C=O)c1O)C[C@H]2O | Dose-dependent effect

tested on: DU-145; experiment: Cytotoxicity against human DU145 cells by MTT assay; type: functional, cell-based

Row | SMILES | IC50 [µM]
14 | CC[C@@]1(O)C(=O)OCc2c1cc1n(c2=O)Cc2cc3ccccc3nc2-1 [CAMPTOTHECIN] | 0.016
15 | C=C1/C=C/[C@H](C(C)(C)O)C[C@H]2[C@@H](CC(C)C)c3c(O)c(C=O)c(O)c(C=O)c3O[C@]2(C)CCC1 | > 10
16 | C=C(C)[C@@H]1C=C2[C@@H](C)CC[C@@H](Cc3c(O)c(C=O)c(O)c(C(=O)CC(C)C)c3O)[C@]2(C)CC1 | > 10
17 | CC(C)CC(=O)c1c(O)c(C=O)c(O)c(C[C@@]2(C)CC[C@H]3C2=C[C@H](C(C)(C)O)CC[C@H]3C)c1O | > 10
18 | COc1cc([C@@H]2c3cc4c(cc3[C@@H](O[C@@H]3O[C@@H]5CO[C@@H](C)O[C@H]5[C@H](O)[C@H]3O)[C@H]3COC(=O)[C@H]23)OCO4)cc(OC)c1O [ETOPOSIDE] | > 10
19 | CC(C)CC(=O)c1c(O)c(C=O)c(O)c(C[C@@]2(C)CC[C@@H]3[C@@H]2[C@H]2[C@@H](CC[C@@]3(C)O)C2(C)C)c1O [EUCALYPTIN A] | 8.9

biological target: T1, DNA topoisomerase I (Bos taurus); experiment: Inhibition of calf thymus topoisomerase-1-mediated supercoiled pBR322 DNA unwinding at 25 uM preincubated with DNA for 10 mins followed by enzyme addition and measured after 30 mins by agarose gel electrophoresis assay
Procedure, shortened: (§1)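 Top1-mediated unwinding assay with ethidium bromide, a DNA intercalator, as positive control. It tests whether compounds unwind DNA by intercalation.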

Row | SMILES | inhibition
20 | CC(=O)[C@@]12C=C(C(C)C)CC[C@@]1(C)[C@H]([C@@H](CC(C)C)c1c(O)c(C=O)c(O)c(C=O)c1O)C[C@H]2O | inactive
21 | CC[n+]1c(-c2ccccc2)c2cc(N)ccc2c2ccc(N)cc21 | Active
22 | CC(C)C[C@@H](c1c(O)c(C=O)c(O)c(C=O)c1O)[C@@]1(C)CC[C@@H]2[C@@H]1[C@H]1[C@@H](CC[C@@]2(C)O)C1(C)C | inactive

biological target: T1, DNA topoisomerase I (Bos taurus); experiment: Inhibition of calf thymus topoisomerase-1-mediated supercoiled pBR322 DNA relaxation at 50 uM after 30 mins by agarose gel electrophoresis assay relative to control
Procedure, shortened: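 Top1-mediated plasmid relaxation run at 50 μM test concentration. Camptothecin (CPT) was included as reference inhibitor. Inhibition was expressed as percentage ranges from gel band intensities.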

Row | SMILES | inhibition [%]
23 | CC[C@@]1(O)C(=O)OCc2c1cc1n(c2=O)Cc2cc3ccccc3nc2-1 [CAMPTOTHECIN] | > 90
24 | C=C1/C=C/[C@H](C(C)(C)O)C[C@H]2[C@@H](CC(C)C)c3c(O)c(C=O)c(O)c(C=O)c3O[C@]2(C)CCC1 | 60 to 89
25 | C=C(C)[C@@H]1C=C2[C@@H](C)CC[C@@H](Cc3c(O)c(C=O)c(O)c(C(=O)CC(C)C)c3O)[C@]2(C)CC1 | > 90
26 | CC(C)CC(=O)c1c(O)c(C=O)c(O)c(C[C@@]2(C)CC[C@H]3C2=C[C@H](C(C)(C)O)CC[C@H]3C)c1O | > 90
27 | CC(C)CC(=O)c1c(O)c(C=O)c(O)c(C[C@@]2(C)CC[C@@H]3[C@@H]2[C@H]2[C@@H](CC[C@@]3(C)O)C2(C)C)c1O [EUCALYPTIN A] | > 90

tested on: Huh-7; experiment: Cytotoxicity against human HuH7 cells by MTT assay; type: functional, cell-based

Row | SMILES | IC50 [µM]
28 | CC[C@@]1(O)C(=O)OCc2c1cc1n(c2=O)Cc2cc3ccccc3nc2-1 [CAMPTOTHECIN] | 0.0023
29 | C=C1/C=C/[C@H](C(C)(C)O)C[C@H]2[C@@H](CC(C)C)c3c(O)c(C=O)c(O)c(C=O)c3O[C@]2(C)CCC1 | > 10
30 | C=C(C)[C@@H]1C=C2[C@@H](C)CC[C@@H](Cc3c(O)c(C=O)c(O)c(C(=O)CC(C)C)c3O)[C@]2(C)CC1 | > 10
31 | CC(C)CC(=O)c1c(O)c(C=O)c(O)c(C[C@@]2(C)CC[C@H]3C2=C[C@H](C(C)(C)O)CC[C@H]3C)c1O | > 10
32 | COc1cc([C@@H]2c3cc4c(cc3[C@@H](O[C@@H]3O[C@@H]5CO[C@@H](C)O[C@H]5[C@H](O)[C@H]3O)[C@H]3COC(=O)[C@H]23)OCO4)cc(OC)c1O [ETOPOSIDE] | 7.4
33 | CC(C)CC(=O)c1c(O)c(C=O)c(O)c(C[C@@]2(C)CC[C@@H]3[C@@H]2[C@H]2[C@@H](CC[C@@]3(C)O)C2(C)C)c1O [EUCALYPTIN A] | > 10

tested on: A549; experiment: Cytotoxicity against human A549 cells by MTT assay; type: functional, cell-based

Row | SMILES | IC50 [µM]
34 | CC[C@@]1(O)C(=O)OCc2c1cc1n(c2=O)Cc2cc3ccccc3nc2-1 [CAMPTOTHECIN] | 0.04
35 | C=C1/C=C/[C@H](C(C)(C)O)C[C@H]2[C@@H](CC(C)C)c3c(O)c(C=O)c(O)c(C=O)c3O[C@]2(C)CCC1 | > 10
36 | C=C(C)[C@@H]1C=C2[C@@H](C)CC[C@@H](Cc3c(O)c(C=O)c(O)c(C(=O)CC(C)C)c3O)[C@]2(C)CC1 | 5.2
37 | CC(C)CC(=O)c1c(O)c(C=O)c(O)c(C[C@@]2(C)CC[C@H]3C2=C[C@H](C(C)(C)O)CC[C@H]3C)c1O | 5.3
38 | COc1cc([C@@H]2c3cc4c(cc3[C@@H](O[C@@H]3O[C@@H]5CO[C@@H](C)O[C@H]5[C@H](O)[C@H]3O)[C@H]3COC(=O)[C@H]23)OCO4)cc(OC)c1O [ETOPOSIDE] | > 10
39 | CC(C)CC(=O)c1c(O)c(C=O)c(O)c(C[C@@]2(C)CC[C@@H]3[C@@H]2[C@H]2[C@@H](CC[C@@]3(C)O)C2(C)C)c1O [EUCALYPTIN A] | 4.9

biological target: T1, DNA topoisomerase I (Bos taurus); experiment: Inhibition of calf thymus topoisomerase-1-mediated relaxed pBR322 DNA unwinding at 25 uM preincubated with DNA for 10 mins followed by enzyme addition and measured after 30 mins by agarose gel electrophoresis assay; procedure, shortened: as §1

Row | SMILES | inhibition
40 | CC(=O)[C@@]12C=C(C(C)C)CC[C@@]1(C)[C@H]([C@@H](CC(C)C)c1c(O)c(C=O)c(O)c(C=O)c1O)C[C@H]2O | inactive
41 | CC[n+]1c(-c2ccccc2)c2cc(N)ccc2c2ccc(N)cc21 | Active
42 | CC(C)C[C@@H](c1c(O)c(C=O)c(O)c(C=O)c1O)[C@@]1(C)CC[C@@H]2[C@@H]1[C@H]1[C@@H](CC[C@@]2(C)O)C1(C)C | inactive
